Data set [1] has as its target DNA-dependent protein kinase catalytic subunit (Homo sapiens, UniProt P78527). In words: Inhibition of DNA-PK isolated from human HeLa nuclear extract using full length His-tagged p53 as substrate measured after 75 mins in presence of ATP by HTRF assay. Type of data set: subcellular, Nucleus. The gist of the method:
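Buffer was 50 mM HEPES pH 7.5, 5 mM MgCl₂, 0.01% Brij35, 1 mM DTT and 1 μg/mL sheared calf thymus DNA; reaction ran 75 min at 20 °C. Stopped with d2-anti-6HIS and cryptate anti-phospho-p53 antibodies in KF/EDTA buffer. Read at 665/620 nm after 7 h.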
A general note: In TR-FRET formats the signal depends on donor and acceptor labels being close together.

For data set [2], the target named is Serine/threonine-protein kinase ATR (Homo sapiens, UniProt Q13535). In words: Inhibition of ATR in human HT-29 cells assessed as reduction in CHK1 phosphorylation incubated for 4 hrs. Type of data set: cell-based. The gist of the method: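 HT29 cells seeded at 25k/well overnight, then treated with compound titrations (0.3% DMSO) plus 10 μM gemcitabine for 4 h. Cells fixed in paraformaldehyde, permeabilized with Triton-X, and stained for phospho-Chk1 and total Chk1 using LI-COR IRDye detection. Ratio normalized to DMSO and 30 μM AZ-20 controls. IC50 is the mean of at least two experiments.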

Data set [3] addresses Phosphatidylinositol 3-kinase catalytic subunit type 3 (Homo sapiens, UniProt Q8NEB9). The experiment in a line: Inhibition of full length recombinant GST-tagged human VPS34 expressed in baculovirus expression system using PI/PS as substrate incubated for 60 mins in presence of ATP at Km concentration by luminescence assay.
The nature of data set [4]: Kinetic solubility of the compound in pH 7.4 PBS buffer incubated for 2 hrs using orbital shaker by LC-UV mass spectrometry. In kind it is physicochemical. Particulars: read-out: Kinetic_solubility. The gist of the method: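 Shaken on an orbital shaker for 2 h at room temperature, then filtered. Filtrate analysed by LC-UV with MS confirmation, calibrated against 200 μM and 10 μM DMSO dilutions.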

The nature of data set [5]: Aqueous solubility of the compound in pH 7.4. In kind it is physicochemical. Particulars: buffer.

Converted amounts (≈) assume the structure as drawn.

The record followed here is ChEMBL document CHEMBL4823251, “Structure-Based Exploration of Selectivity for ATM Inhibitors in Huntington's Disease” (J Med Chem, 2021).

Sequence of Serine/threonine-protein kinase ATR (Q13535 whole entry): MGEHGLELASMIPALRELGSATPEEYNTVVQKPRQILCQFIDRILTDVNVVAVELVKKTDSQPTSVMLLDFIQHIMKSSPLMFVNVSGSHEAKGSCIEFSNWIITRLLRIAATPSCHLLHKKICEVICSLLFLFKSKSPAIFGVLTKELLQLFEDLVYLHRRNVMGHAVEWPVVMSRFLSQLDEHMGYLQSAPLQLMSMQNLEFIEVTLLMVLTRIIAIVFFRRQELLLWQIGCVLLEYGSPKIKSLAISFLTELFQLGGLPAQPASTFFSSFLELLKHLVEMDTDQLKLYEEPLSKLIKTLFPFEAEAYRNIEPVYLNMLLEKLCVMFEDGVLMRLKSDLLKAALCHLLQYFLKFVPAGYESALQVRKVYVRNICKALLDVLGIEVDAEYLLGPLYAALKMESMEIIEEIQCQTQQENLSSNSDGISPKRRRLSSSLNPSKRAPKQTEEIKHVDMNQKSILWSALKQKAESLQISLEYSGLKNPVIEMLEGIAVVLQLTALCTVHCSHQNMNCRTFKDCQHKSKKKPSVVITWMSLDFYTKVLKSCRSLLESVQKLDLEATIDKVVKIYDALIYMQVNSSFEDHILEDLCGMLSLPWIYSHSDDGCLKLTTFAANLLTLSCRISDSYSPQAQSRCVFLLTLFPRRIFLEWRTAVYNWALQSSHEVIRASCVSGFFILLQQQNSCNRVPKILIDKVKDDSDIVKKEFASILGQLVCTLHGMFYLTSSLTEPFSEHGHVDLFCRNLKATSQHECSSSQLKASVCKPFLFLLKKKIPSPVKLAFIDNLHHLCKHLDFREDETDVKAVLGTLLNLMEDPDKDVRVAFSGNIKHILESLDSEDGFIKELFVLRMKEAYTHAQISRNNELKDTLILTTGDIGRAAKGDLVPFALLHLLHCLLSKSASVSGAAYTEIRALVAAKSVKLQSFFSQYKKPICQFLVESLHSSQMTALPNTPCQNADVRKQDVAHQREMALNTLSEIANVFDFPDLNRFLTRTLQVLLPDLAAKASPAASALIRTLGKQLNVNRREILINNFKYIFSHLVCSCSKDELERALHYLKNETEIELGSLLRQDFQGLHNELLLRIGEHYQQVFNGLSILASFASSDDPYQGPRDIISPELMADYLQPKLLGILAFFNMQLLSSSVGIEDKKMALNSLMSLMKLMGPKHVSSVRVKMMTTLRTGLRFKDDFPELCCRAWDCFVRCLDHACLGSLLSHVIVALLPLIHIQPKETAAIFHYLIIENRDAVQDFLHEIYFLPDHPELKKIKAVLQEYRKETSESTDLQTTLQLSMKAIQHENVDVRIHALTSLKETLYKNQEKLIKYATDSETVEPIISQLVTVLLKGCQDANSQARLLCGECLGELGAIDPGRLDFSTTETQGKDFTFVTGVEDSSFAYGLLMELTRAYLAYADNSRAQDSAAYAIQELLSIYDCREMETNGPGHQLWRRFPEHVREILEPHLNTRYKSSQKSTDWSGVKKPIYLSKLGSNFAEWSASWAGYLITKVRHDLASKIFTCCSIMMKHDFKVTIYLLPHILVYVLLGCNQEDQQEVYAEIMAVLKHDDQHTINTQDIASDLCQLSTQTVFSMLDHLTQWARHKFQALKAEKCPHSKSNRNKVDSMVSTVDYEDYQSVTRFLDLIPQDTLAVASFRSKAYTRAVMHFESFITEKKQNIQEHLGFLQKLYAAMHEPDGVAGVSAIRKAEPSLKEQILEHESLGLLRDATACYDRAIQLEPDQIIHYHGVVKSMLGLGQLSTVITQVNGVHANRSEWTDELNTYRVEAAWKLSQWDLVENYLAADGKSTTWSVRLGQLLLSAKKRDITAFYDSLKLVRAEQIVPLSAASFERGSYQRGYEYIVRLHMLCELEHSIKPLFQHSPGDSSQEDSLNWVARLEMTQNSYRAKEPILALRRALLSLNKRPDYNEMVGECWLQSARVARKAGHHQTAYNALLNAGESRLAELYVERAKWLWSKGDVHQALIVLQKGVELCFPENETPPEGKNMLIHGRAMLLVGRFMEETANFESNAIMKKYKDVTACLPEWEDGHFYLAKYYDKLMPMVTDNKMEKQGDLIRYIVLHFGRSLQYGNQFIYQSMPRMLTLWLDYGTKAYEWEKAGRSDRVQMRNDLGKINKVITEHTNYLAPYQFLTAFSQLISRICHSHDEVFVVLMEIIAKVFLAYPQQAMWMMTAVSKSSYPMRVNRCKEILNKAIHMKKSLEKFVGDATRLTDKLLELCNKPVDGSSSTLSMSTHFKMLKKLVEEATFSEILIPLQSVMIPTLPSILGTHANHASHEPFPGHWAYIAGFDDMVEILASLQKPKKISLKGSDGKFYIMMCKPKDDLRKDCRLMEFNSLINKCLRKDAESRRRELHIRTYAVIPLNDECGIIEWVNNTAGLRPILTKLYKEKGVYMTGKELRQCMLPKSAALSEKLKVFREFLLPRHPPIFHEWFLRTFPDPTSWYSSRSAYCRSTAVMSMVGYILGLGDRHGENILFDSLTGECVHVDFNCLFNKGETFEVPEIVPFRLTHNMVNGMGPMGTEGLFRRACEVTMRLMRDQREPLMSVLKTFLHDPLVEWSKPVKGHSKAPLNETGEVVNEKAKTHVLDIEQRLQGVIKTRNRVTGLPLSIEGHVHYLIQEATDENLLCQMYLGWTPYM
Sequence of Phosphatidylinositol 3-kinase catalytic subunit type 3 (Q8NEB9 whole entry): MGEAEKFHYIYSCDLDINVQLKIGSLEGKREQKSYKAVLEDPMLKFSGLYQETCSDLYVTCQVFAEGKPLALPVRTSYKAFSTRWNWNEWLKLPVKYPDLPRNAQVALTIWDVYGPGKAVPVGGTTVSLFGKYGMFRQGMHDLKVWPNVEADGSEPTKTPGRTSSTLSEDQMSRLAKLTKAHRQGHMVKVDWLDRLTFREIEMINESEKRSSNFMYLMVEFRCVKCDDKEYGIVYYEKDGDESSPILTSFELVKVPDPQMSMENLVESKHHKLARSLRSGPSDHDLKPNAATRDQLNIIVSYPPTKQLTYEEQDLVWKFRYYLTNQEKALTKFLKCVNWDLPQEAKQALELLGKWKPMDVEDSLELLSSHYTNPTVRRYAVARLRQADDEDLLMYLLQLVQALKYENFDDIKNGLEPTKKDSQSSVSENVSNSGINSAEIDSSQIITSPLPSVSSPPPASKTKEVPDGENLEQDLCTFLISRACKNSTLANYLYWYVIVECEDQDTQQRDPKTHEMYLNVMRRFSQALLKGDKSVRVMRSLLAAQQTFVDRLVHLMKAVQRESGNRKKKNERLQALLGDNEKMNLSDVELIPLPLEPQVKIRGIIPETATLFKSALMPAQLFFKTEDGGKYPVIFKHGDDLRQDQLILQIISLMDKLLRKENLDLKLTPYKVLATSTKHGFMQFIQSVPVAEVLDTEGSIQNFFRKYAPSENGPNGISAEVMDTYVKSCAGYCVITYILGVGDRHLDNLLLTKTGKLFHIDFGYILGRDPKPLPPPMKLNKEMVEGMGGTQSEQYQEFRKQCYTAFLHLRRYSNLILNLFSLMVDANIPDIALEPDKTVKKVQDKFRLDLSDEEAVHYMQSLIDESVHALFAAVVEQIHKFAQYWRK

By Ki is commonly meant a dissociation constant, usually derived from enzyme kinetics or from competition with a known ligand. As a reminder, the IC50 is the concentration that inhibits the measured activity by half. `C[C@@H]1CN(c2cc(N3C[C@@H]4C[C@@H]4[C@@H]3Cc3ccccc3)[nH]c(=O)c2)CCO1`: the Ki in data set [1] is 0.007 µM; in data set [3] it was 0.75 µM. The IC50 in data set [2] is 13 µM. For the same compound, the solubility kinetic at 2 h in data set [4] worked out at 23 µg/mL (≈ 62.9 µM).
As usually defined, the solubility is how much of the substance goes into solution per volume. Higher therefore signals a readily soluble substance. In the case of `COc1ccc2c(c1)Cc1cccc(-c3cc(=O)cc(N4CCOCC4)o3)c1S2`, in data set [5], the solubility was 1 µg/mL (≈ 2.45 µM). Also, the solubility kinetic at 2 h in data set [4] worked out at 11 µg/mL (≈ 27 µM).
Regarding `O=c1cc(N2CCOCC2)cc(N2CCCC[C@@H]2Cc2ccccc2)[nH]1`, the IC50 in data set [2] amounted to 8 µM. In addition, the inhibitory constant (Ki) in data set [3] turned out to be 0.17 µM. Moreover, the solubility kinetic at 2 h in data set [4] turned out to be 59 µg/mL (≈ 167 µM).
